Rows were chosen to be rich in hits. Some 2.5% of all compounds tested hit in one or more screens of this group.
NALP1 inh: blocks the NALP1 inflammasome reconstituted in yeast; AID 2071; S. cerevisiae NALP1/ASC/caspase-1 growth, X-gal OD620, 72 h; hit rate 0.61% among 280,000; inhibition, % at 10 µM; in the data active means inhibition mostly above about 24%, no sharp cut-off; inactive means mostly below about 32%
NLRP3 yeast inh: inhibitors of NALP3 inflammasome in yeast | Yeast reconstituted NLRP3/ASC/caspase-1, beta-gal luminescence, 24 h | inhibition, % at 10 µM | hit rate 0.39% among 330,000 | AID 2825;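 active means inhibition of 50% or more; inactive means inhibition below 50%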;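 further: plate controls were induced DMSO wells for no effect and uninduced yeast grown without galactose for full effect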
MC4R antagonist: blocks human MC4R cAMP signaling; P32245; MC4R-expressing cells, MTII-stimulated cAMP, LANCE TR-FRET; inhibition, % at 6.5 µM; hit rate 0.48% among 360,000; AID 540295;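 active means inhibition above its plate's cutoff, the mean of tested wells on that plate plus 3 SD, cut at about 29% in these data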;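 further: 0% = Melanotan II alone and 100% = Melanotan II plus saturating MCL0020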
Target sequence (P32245 whole entry, looked up): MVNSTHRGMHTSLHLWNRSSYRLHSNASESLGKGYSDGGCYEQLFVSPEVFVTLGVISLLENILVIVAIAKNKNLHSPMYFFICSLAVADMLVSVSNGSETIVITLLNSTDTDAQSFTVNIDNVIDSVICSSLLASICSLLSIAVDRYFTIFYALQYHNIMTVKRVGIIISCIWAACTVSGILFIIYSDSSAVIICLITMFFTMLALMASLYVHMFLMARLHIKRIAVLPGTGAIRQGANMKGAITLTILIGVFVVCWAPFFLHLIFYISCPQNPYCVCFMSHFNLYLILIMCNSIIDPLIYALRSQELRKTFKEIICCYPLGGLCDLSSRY
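Test system: U2OS cells stably expressing human melanocortin 4 receptor (MC4R); also added: Melanotan II challenge; compound: 6.5 µM single dose; timing: 30-min compound preincubation, 1-h Melanotan II challenge, 1-h detection, room temperature; signal: Eu-cAMP/anti-cAMP TR-FRET, emission 671 nm; repeats: one well per compound, no replicates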
A1 inh: inhibitors of the anti-apoptotic protein A1, read as caspase activation; MEF A1-2A-BIM cells, Caspase-Glo 3/7 luminescence, 3 h; percent of clofoctol response, vehicle zero; caspase activation, % (no concentration beside the values); hit rate 0.066% among 330,000;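 active means over half of replicate activation scores above 10%, or exactly half above 10 with the replicate mean above 10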
MC4R ag barr: human MC4R agonism via beta-arrestin. P32245. U2OS MC4R beta-arrestin complementation, luminescence; percent of melanotan II response, DMSO zero. activation, % at 8.9 µM. hit rate 0.98% among 360,000. AID 540308;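 active means activation above a per-plate cutoff, the mean activation of sample wells on that plate plus 3 SD, cut at about 8% in these data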
Tb MetRS inh: blocks T. brucei methionyl-tRNA synthetase activity | purified T. brucei MetRS, ATP depletion, Kinase-Glo luminescence | inhibition, % at 11.9 µM | hit rate 0.4% among 360,000 | AID 624268;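 active means inhibition above a per-plate cutoff of the control wells' mean inhibition plus 3 SD, cut at about 5.5% in these data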;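 further: 0% = DMSO wells median and 100% = median of wells with control inhibitor compound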
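technique = Kinase-Glo luminescence, ATP depletion format | system = purified MetRS (methionyl-tRNA synthetase) enzyme from Trypanosoma brucei | timing = 15 min preincubation, 2 h reaction, all 25 °C | evaluation = percent inhibition versus plate control medians | dosing = single dose, 11.9 µM final nominal, 0.9% final DMSO | also added = substrates ATP, L-methionine and bulk Escherichia coli tRNA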
cAMP nonselect: U2OS forskolin cAMP inhibition counter-screen; hit rate 26% among 1,600; AID 602193; parental U2OS, LANCE TR-FRET; shares compounds with MC4R antagonist; inhibition, % at 6.5 µM;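 active means mean inhibition over triplicates above the low-control well mean plus 3 SD, set per campaign, cut at about 13% in these data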;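 further: signal is single emission at 671 nm which falls as cellular cAMP rises; 0% = forskolin-stimulated wells and 100% = buffer without forskolin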
MC4R cAMP antag: human MC4R cAMP antagonism confirmation. shares compounds with MC4R antagonist. MC4R-expressing cells, MTII-stimulated cAMP, TR-FRET. inhibition, % at 6.5 µM. hit rate 27% among 1,600. AID 602195; in the data active means inhibition above about 29%;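 further: 0% = agonist stimulated wells alone and 100% = agonist stimulated wells plus saturating reference antagonist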
* marks the source's active call; other numbers are inactive results; ? = inconclusive; . = no result given.

SMILES | NALP1 inh | NLRP3 yeast inh | MC4R antagonist | A1 inh | MC4R ag barr | Tb MetRS inh | cAMP nonselect | MC4R cAMP antag
Cc1cccnc1C(NC(=O)C1CCN(CCCc2ccccc2)CC1)c1ccc(Cl)cc1 (stereo not drawn) | . | . | 11 | . | -2 | 0 | . | .
Cc1ccccc1C(=O)N1CCc2c([nH]c3ccccc23)C1C(F)(F)F (stereo not drawn) | 10 | 16 | 36* | 1 | 0 | -1 | 3 | 2
CCN(c1ccc(OCC(=O)OCC(=O)c2c(N)n(C)c(=O)n(C)c2=O)cc1)S(=O)(=O)c1ccccc1 | 2 | 6 | 42* | 1 | -2 | -1 | 9 | 19
O=C(Cn1nc(C(=O)O)c2ccccc2c1=O)Nc1ccc(Br)cc1 | 22 | 24 | 4 | 0 | 2 | 1 | . | .
CN1CCN(C(=O)c2cc(S(=O)(=O)Nc3ccccc3F)c(Cl)cc2Cl)CC1 | 6 | 1 | 35* | -1 | 2 | 0 | 1 | 3
CCc1ccc(NC(=O)c2ccc(OC)c([N+](=O)[O-])c2)cc1 | 37 | 37 | -4 | -1 | -2 | 1 | . | .
CCc1ccccc1N(CC(=O)OC)S(C)(=O)=O | -3 | 2 | 2 | 1 | 0 | 0 | . | .
COc1ccc(OC)c(-c2c3c([nH]c(=S)c2C#N)CCCC3)c1 | -17 | 5 | 8 | 0 | 0 | 0 | . | .
O=C(CCN1C(=O)/C(=C/c2ccccc2)SC1=S)Nc1ccccn1 | 12 | 22 | 2 | 0 | 1 | 0 | . | .
Cc1ccc(S(=O)(=O)NCC(=O)OC(C)C(=O)Nc2ncc(Cl)cc2Cl)cc1 (stereo not drawn) | 10 | 5 | 31* | 0 | -2 | -1 | 14* | 27
Cc1csc(C(C)N(C)C(=O)CCc2nnc(CCc3ccccc3)o2)n1 (stereo not drawn) | 6 | 16 | 29* | 0 | 1 | 1 | 2 | 1
O=C(CCc1nc(-c2ccccc2Cl)no1)NCCc1ccccc1 | 19 | 20 | 29* | 0 | 1 | -1 | -1 | 2
Cc1ccc(NC(=O)c2cc(N3C(=O)C=CC3=O)ccc2N2CCOCC2)cc1 | -8 | . | 69* | . | -2 | -1 | 9 | 50*
CCOc1cc(C(=O)NCC(C)(C)CNC(=O)c2cc(OCC)c(OCC)c(OCC)c2)cc(OCC)c1OCC | . | 7 | 30* | 0 | 1 | 0 | -5 | 1
C[C@@H]1CN([C@H](C)CO)C(=O)CCCn2cc(nn2)CO[C@H]1CN(C)C(=O)Nc1ccc(C(C)(C)C)cc1 | . | . | . | . | . | -1 | . | .
Cc1cc(NC(=O)/C(C#N)=C/c2ccc(-c3cccc(C(F)(F)F)c3)o2)n(-c2ccccc2)n1 | 2 | 19 | -2 | 0 | 6 | 0 | . | .
COC(=O)c1cccc(Nc2nc(-c3cccnc3)nc3ccccc23)c1 | -10 | 29 | 9 | 0 | -1 | 0 | . | .
Nc1ccccc1C#CC(=O)c1ccccc1 | -10 | -50 | 54* | 1 | -1 | -1 | 26* | 52*
CC[C@@]12C(=O)N(c3cccc(F)c3)C(=O)N1[C@H](c1ccc(Br)cc1)[C@@H]1C(=O)N(C(C)(C)C)C(=O)[C@@H]12 | . | 6 | 5 | 0 | 3 | 0 | . | .
O=C(CCNS(=O)(=O)c1ccccc1)OCc1nnc(-c2ccccc2)o1 | . | 7 | 6 | 0 | -1 | -1 | . | .
Cc1ccnc(NC(=O)c2cnc(Cl)c(Cl)c2)c1 | -4 | 42 | 32* | 0 | -1 | -1 | 18* | 22
CCc1cc2cccc(C)c2nc1SCC(=O)N1CCN(C(=O)c2ccco2)CC1 | 14 | 18 | -1 | 0 | 1 | 0 | . | .
COC(=O)COc1ccc(S(=O)(=O)N2CCN(c3ccc(F)cc3)CC2)cc1 | 1 | 0 | 31* | 0 | 2 | 0 | 16* | 46*
CCOC(=O)c1cnc2ccc(C)cc2c1Nc1ccc(N2CCOCC2)cc1 | . | 17 | 30* | 1 | 0 | -1 | 3 | 38*
Nc1c2c3c(sc2nc(=O)n1N)CCCC3 | -5 | 6 | 21 | 0 | -4 | 0 | . | .
SMILES | NALP1 inh | NLRP3 yeast inh | MC4R antagonist | A1 inh | MC4R ag barr | Tb MetRS inh | cAMP nonselect | MC4R cAMP antag
Cc1ccc(-c2nn(-c3ccccc3)cc2/C=N/n2c(-c3cccs3)n[nH]c2=S)cc1 | . | 20 | 21 | 0 | 0 | 0 | . | .
O=C1C(=O)N(c2ccccn2)C(c2cccc(F)c2)/C1=C(/O)c1ccccc1 (stereo not drawn) | 12 | -32 | 29* | 1 | 1 | 0 | -2 | -23
CCOC(=O)Cc1csc(NC(=O)CCN2C(=O)c3cccc([N+](=O)[O-])c3C2=O)n1 | 0 | 7 | 44* | 0 | 1 | 0 | 8 | 10
Cc1ccc(C)c(NC(=O)c2sc(Cl)nc2-c2ccccc2)c1 | -27 | 9 | 37* | ? | 3 | 1 | 15* | 32*
CS(=O)c1nc(-c2ccc(Br)cc2)cc(-c2ccccc2)c1C#N (stereo not drawn) | 2 | 16 | 57* | 0 | 1 | -1 | 12 | 66*
COc1ccc(Nc2c[nH]c(=O)[nH]c2=O)cc1 | . | . | 1 | . | 1 | 0 | . | .
O=C(Nc1nc(-c2ccccn2)cs1)c1cc(Cl)ccc1[N+](=O)[O-] | -1 | -3 | 29* | 0 | -1 | -1 | 32* | 18
NC(=O)C1CCN(C(=O)c2ccc(NS(=O)(=O)c3ccc(F)c(F)c3)cc2)CC1 | . | 16 | 0 | 1 | -1 | 0 | . | .
COc1ccc2[nH]c3c(c2c1)CCN1C(=O)C(CC(=O)NCc2ccco2)C[C@H](C(=O)N2CCCCC2)[C@@]31CCc1ccccc1 (stereo partly drawn) | . | . | 2 | . | 1 | -1 | . | .
N#Cc1cc(-c2ccccc2)nnc1Oc1ccccc1 | -2 | 9 | -1 | 0 | 0 | -2 | . | .
O=C(COC(=O)CCN1C(=O)c2cccc([N+](=O)[O-])c2C1=O)NCc1ccccc1 | 8 | 5 | 33* | 0 | -3 | 0 | 6 | 21
Cc1cc(C)c(-n2c(SCC(=O)N3CCOCC3)n[nH]c2=O)c(C)c1 | 1 | -3 | -1 | 0 | 1 | -1 | . | .
COC(=O)c1sccc1NC(=O)CC1C(=O)NCCN1C(=O)c1ccc(F)cc1 (stereo not drawn) | 14 | 8 | 8 | 0 | 4 | 2 | . | .
O=C(Nc1ccccn1)c1ccc(Br)s1 | -68 | 20 | 31* | -7 | 2 | -1 | 3 | 2
Cc1ccc(S(=O)(=O)NCC(=O)OCC(=O)NCc2ccc3c(c2)OCO3)cc1 | . | -9 | 28 | . | -3 | 0 | . | .

Compound activity as filed in PubChem BioAssay.
